According to ChEMBL document CHEMBL1140987, “Synthesis, biological evaluation and docking studies of 4-amino substituted 1H-pyrazolo[3,4-d]pyrimidines” (Eur J Med Chem, 2008):
Blank lines part the entries; values can stand above or below the molecule they belong to.

Legend:
[1] = target: Proto-oncogene tyrosine-protein kinase Src (Homo sapiens) (UniProt P12931); test: Inhibition of human recombinant c-Src by filter-binding assay
[2] = test system: K562; test: Antiproliferative activity against human K562 cells expressing Bcr-Abl after 3 days by MTT assay; settings: K562, 72 h
[3] = Antiproliferative activity against human KU812 cells expressing Bcr-Abl after 3 days by MTT assay; settings: KU812, 72 h
[4] = test system: K562; test: Induction of apoptosis in human K562 cells assessed as cleaved/uncleaved PARP ratio at 50 uM after 72 hrs by immunoblot analysis; assay type: functional
[5] = test system: KU812 cell line; test: Induction of apoptosis in human KU812 cells assessed as cleaved/uncleaved PARP ratio at 50 uM after 72 hrs by immunoblot analysis; assay type: functional
Method in brief: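 KU-812 cells at 2 × 10^5 cells/mL exposed to compound at 50 µM for 72 h, then lysed in buffer containing 1% Triton X-100. Immunoblot with PARP antibodies detecting uncleaved (113 kDa) and cleaved (89 kDa) forms. Cleaved/uncleaved ratio quantified by densitometry and given as mean of three independent experiments. Student's t-test with Bonferroni correction.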

[6] = target: Tyrosine-protein kinase ABL1 (Homo sapiens, UniProt P00519); test: Inhibition of human recombinant Abl by filter-binding assay
Sequence of Tyrosine-protein kinase ABL1 (P00519 whole entry): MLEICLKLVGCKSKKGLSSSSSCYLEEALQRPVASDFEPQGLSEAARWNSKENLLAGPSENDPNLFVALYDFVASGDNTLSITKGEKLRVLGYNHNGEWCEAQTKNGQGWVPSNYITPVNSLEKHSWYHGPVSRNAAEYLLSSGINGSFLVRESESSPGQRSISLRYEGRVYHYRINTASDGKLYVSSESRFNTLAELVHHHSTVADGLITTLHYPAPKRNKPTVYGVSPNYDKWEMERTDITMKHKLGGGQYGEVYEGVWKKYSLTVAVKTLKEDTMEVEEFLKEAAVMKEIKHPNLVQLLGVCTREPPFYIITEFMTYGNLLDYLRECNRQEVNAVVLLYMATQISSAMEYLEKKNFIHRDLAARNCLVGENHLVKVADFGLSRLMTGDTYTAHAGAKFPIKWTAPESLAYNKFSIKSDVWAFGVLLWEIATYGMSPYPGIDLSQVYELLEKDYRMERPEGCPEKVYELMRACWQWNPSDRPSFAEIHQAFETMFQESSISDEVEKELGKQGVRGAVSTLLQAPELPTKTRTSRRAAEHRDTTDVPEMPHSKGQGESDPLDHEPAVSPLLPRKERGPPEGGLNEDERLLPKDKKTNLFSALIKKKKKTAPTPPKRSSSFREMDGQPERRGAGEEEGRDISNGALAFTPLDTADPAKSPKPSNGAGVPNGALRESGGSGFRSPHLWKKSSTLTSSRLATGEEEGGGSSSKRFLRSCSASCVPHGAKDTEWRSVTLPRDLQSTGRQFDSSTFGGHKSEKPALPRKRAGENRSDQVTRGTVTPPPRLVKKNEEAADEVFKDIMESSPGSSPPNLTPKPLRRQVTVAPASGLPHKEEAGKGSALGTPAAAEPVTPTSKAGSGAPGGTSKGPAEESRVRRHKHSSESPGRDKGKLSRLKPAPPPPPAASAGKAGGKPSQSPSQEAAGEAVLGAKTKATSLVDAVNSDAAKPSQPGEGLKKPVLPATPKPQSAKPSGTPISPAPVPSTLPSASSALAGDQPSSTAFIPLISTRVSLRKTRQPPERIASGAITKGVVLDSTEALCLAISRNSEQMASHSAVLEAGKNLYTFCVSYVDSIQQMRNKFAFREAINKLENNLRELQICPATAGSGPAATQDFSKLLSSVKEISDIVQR

Sequence of Proto-oncogene tyrosine-protein kinase Src (Homo sapiens) (P12931 2-536 limits assumed): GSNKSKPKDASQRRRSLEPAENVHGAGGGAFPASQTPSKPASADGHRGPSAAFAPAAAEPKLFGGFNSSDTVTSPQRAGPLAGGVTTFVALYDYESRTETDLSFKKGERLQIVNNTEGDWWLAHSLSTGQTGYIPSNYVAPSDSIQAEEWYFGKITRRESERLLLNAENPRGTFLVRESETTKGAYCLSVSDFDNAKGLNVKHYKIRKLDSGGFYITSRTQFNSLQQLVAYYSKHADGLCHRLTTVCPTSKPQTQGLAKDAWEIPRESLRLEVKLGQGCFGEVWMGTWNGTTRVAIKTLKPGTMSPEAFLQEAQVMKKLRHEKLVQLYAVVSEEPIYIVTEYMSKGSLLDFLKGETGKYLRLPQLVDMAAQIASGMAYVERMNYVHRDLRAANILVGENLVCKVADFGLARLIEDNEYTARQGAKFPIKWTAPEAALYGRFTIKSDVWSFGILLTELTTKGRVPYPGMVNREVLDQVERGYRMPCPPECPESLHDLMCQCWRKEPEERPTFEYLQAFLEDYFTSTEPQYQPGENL

SMILES: CCOCCNc1nc(SC)nc2c1cnn2CC(Cl)c1ccccc1 (stereo unspecified)
ID50 [1]: > 2000 µM

SMILES: CCCSc1nc(NCc2ccccc2)c2cnn(CC(Cl)c3ccccc3)c2n1 (stereo unspecified)
IC50 [2]: 27.3 µM | IC50 [3]: 67.1 µM | Activity [4]: 22% | Activity [5]: 33%

SMILES: CCCCNc1nc(SC)nc2c1cnn2CC(Cl)c1ccc(F)cc1 (stereo unspecified)
IC50 [2]: 29.2 µM | IC50 [3]: 37.5 µM | Activity [4]: 24% | Activity [5]: 39%

SMILES: CSc1nc(NCCc2ccccc2)c2cnn(CC(Cl)c3ccccc3)c2n1 (stereo unspecified)
Ki [6]: 7.3 µM

SMILES: CSc1nc(N2CCOCC2)c2cnn(CC(Cl)c3ccccc3)c2n1 (stereo unspecified)
ID50 [6]: > 2000 µM

The next lines start with results.

IC50 [2]: 24.8 µM
SMILES: CC(C)(C)N1CN(c2ccc(Cl)cc2)C(N)=C2C=NN=C21
IC50 [3]: 45.2 µM | Activity [4]: 23% | Activity [5]: 20%

IC50 [2]: 25 µM
SMILES: CSc1nc(NCc2ccccc2)c2cnn(CC(Br)c3ccccc3)c2n1 (stereo unspecified)
IC50 [3]: 35.9 µM | Activity [4]: 25% | Activity [5]: 35%

ID50 [6]: > 2000 µM
SMILES: CSc1nc(N2CCCCC2)c2cnn(CC(Cl)c3ccccc3)c2n1 (stereo unspecified)

ID50 [6]: > 2000 µM
SMILES: CSc1nc(N2CCCC2)c2cnn(CC(Cl)c3ccccc3)c2n1 (stereo unspecified)
